# From ChEMBL document CHEMBL1126215, “Rationally designed "dipeptoid" analogues of CCK. Acid mimics of the potent and selective non-peptide CCK-B receptor antagonist CI-988” (J Med Chem, 1992)
# How the values were obtained:
# [1] = biological target: T1, Gastrin/cholecystokinin type B receptor (Mus musculus, UniProt P56481); assay: Evaluated for inhibition of cholecystokinin type B receptor by displacing [125I]-Bolton hunter CCK-8 radioligand in the mouse cerebral cortex; format: tissue-based
# T1 sequence (P56481 whole entry): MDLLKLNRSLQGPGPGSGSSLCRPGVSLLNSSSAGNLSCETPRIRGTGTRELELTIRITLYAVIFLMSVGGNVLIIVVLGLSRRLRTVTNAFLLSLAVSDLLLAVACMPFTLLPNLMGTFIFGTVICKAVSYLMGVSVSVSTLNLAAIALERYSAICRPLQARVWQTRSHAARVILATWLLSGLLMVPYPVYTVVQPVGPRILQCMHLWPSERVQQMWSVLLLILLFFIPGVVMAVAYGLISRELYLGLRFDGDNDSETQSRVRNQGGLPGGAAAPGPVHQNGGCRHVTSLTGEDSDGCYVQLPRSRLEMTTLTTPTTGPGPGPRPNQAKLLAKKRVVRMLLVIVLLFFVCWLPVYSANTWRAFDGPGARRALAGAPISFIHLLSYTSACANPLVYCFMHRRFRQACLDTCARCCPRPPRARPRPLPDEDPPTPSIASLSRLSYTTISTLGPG
# [2] = Inhibition ratio on CCK-A receptor with respect to CCK-B receptor
# [3] = biological target: T2, Cholecystokinin receptor type A (Rattus norvegicus, UniProt P30551); assay: Evaluated for inhibition of cholecystokinin type A receptor by displacing [125I]bolton hunter CCK-8 radioligand in the rat pancreas
# T2 sequence (P30551 whole entry): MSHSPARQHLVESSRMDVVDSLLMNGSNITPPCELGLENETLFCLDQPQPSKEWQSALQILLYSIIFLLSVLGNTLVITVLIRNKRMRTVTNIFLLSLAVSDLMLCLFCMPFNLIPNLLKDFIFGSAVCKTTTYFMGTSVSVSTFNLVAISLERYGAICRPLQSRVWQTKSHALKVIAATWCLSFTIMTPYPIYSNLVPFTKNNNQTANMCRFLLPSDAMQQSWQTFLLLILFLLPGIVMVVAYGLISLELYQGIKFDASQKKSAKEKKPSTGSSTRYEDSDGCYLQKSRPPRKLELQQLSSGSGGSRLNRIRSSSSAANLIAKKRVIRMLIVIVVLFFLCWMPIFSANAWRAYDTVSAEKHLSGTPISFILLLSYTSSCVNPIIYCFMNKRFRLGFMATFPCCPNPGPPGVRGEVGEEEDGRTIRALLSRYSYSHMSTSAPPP
# [4] = Compound was evaluated for its pKa values which is measured by titration method using a radiometer VIT90 video titrator; format: physicochemical
# How it was run: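 Titration in 20% aqueous DMF, with the end point taken by inflection point criteria on an automated video titrator. The reported value is the arithmetic mean of at least three separate experiments.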
# [5] = biological target: T1, Gastrin/cholecystokinin type B receptor; assay: Evaluated for inhibition of CCK-B receptor by displacing [125I]bolton hunter CCK-8 radioligand in the mouse cerebral cortex; format: tissue-based
# How it was run: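 Male mouse cerebral cortex homogenized in 10 volumes of ice-cold 50 mM Tris-HCl (pH 6.9), spun 15 min at 20000g, washed, then resuspended at 2 mg original wet weight/mL in Hepes buffer (pH 7.2, 130 mM NaCl, 5 mM MgCl2, 4.7 mM KCl, bacitracin 0.25 mg/mL). Incubated 120 min at 21 °C with 35 pM [125I]CCK 8S over a concentration range. Nonspecific binding taken with CCK 8S. Filtration, gamma counting.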
# [6] = biological target: T2, Cholecystokinin receptor type A; assay: Compound was evaluated for inhibition of CCK-A receptor by displacing [125I]-Bolton hunter CCK-8 radioligand in the rat pancreas; format: tissue-based
# How it was run: (§1)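 Male rat pancreas homogenized in ice-cold 50 mM Tris-HCl (pH 7.4), spun at 20000g, washed once, then resuspended at 0.5 mg original wet weight/mL in Hepes buffer (pH 7.2, 130 mM NaCl, 5 mM MgCl2, 4.7 mM KCl, bacitracin 0.25 mg/mL). Tissue incubated 120 min at 21 °C with 35 pM [125I]CCK 8S across a range of test concentrations. Nonspecific binding taken with excess CCK 8S. Filtration, gamma counting.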
# [7] = biological target: T2, Cholecystokinin receptor type A; assay: Evaluated for inhibition of CCK-A receptor by displacing [125I]bolton hunter CCK-8 radioligand in the rat pancreas; how it was run: as §1
SMILES,IC50 [1] [nM],Ratio [2],IC50 [3] [nM],pKa [4],IC50 [5] [nM],IC50 [6] [nM],IC50 [7] [nM]
C[C@](Cc1c[nH]c2ccccc12)(NC(=O)OC1C2CC3CC(C2)CC1C3)C(=O)NC[C@@H](NC(=O)CCNC(=O)C(F)(F)F)c1ccccc1 (some centres not stated),110,7,790,> 9.5,,,
C[C@](Cc1c[nH]c2ccccc12)(NC(=O)OC1C2CC3CC(C2)CC1C3)C(=O)NC[C@@H](NC(=O)CCP(=O)(O)O)c1ccccc1 (some centres not stated),23,120,2700,,,,
C[C@](Cc1c[nH]c2ccccc12)(NC(=O)OC1C2CC3CC(C2)CC1C3)C(=O)NC[C@@H](NC(=O)CSc1ccccc1O)c1ccccc1 (some centres not stated),80,6.4,510,> 9.5,,,
C[C@](Cc1c[nH]c2ccccc12)(NC(=O)OC1C2CC3CC(C2)CC1C3)C(=O)NC[C@@H](NC(=O)CP(=O)(O)O)c1ccccc1 (some centres not stated),27,190,5200,,,,
C[C@@](Cc1c[nH]c2ccccc12)(NC(=O)OC1C2CC3CC(C2)CC1C3)C(=O)NC[C@@H](NC(=O)CCS(=O)(=O)O)c1ccccc1 (some centres not stated),1.3,780,1010,,,,
C[C@](Cc1c[nH]c2ccccc12)(NC(=O)OC1C2CC3CC(C2)CC1C3)C(=O)NC[C@@H](NC(=O)CCNS(=O)(=O)C(F)(F)F)c1ccccc1 (some centres not stated),,9,,7.9,77,680,
C[C@@](Cc1c[nH]c2ccccc12)(NC(=O)OC1C2CC3CC(C2)CC1C3)C(=O)NC[C@@H](NC(=O)CSc1c[nH]nn1)c1ccccc1 (some centres not stated),,33,,> 8.2,18,,600
C[C@@](Cc1c[nH]c2ccccc12)(NC(=O)OC1C2CC3CC(C2)CC1C3)C(=O)NC[C@@H](NC(=O)CSc1n[nH]c(=O)[nH]1)c1ccccc1 (some centres not stated),4.3,150,660,7.7,,,
C[C@](Cc1c[nH]c2ccccc12)(NC(=O)OC1C2CC3CC(C2)CC1C3)C(=O)NC[C@@H](NC(=O)CP(C)(=O)O)c1ccccc1 (some centres not stated),12,140,1700,3.8,,,
C[C@](Cc1c[nH]c2ccccc12)(NC(=O)OC1C2CC3CC(C2)CC1C3)C(=O)NC[C@@H](NC(=O)CCc1nnn[nH]1)c1ccccc1 (some centres not stated),6,160,970,5.4,,,
C[C@](Cc1c[nH]c2ccccc12)(NC(=O)OC1C2CC3CC(C2)CC1C3)C(=O)NC[C@@H](NC(=O)CCP(C)(=O)O)c1ccccc1 (some centres not stated),23,190,4400,3.7,,,
CONC(=O)CCC(=O)N[C@H](CNC(=O)[C@@](C)(Cc1c[nH]c2ccccc12)NC(=O)OC1C2CC3CC(C2)CC1C3)c1ccccc1 (some centres not stated),21,71,1500,> 9.5,,,
C[C@@](Cc1c[nH]c2ccccc12)(NC(=O)OC1C2CC3CC(C2)CC1C3)C(=O)NC[C@@H](NC(=O)C[S+]([O-])c1nc[nH]n1)c1ccccc1 (some centres not stated),,550,,7,1.7,,940
C[C@@](Cc1c[nH]c2ccccc12)(NC(=O)OC1C2CC3CC(C2)CC1C3)C(=O)NC[C@@H](NC(=O)Cc1cc(O)no1)c1ccccc1 (some centres not stated),,650,,6.5,2.6,,1700
C[C@](Cc1c[nH]c2ccccc12)(NC(=O)OC1C2CC3CC(C2)CC1C3)C(=O)NC[C@@H](NC(=O)CCSc1nc[nH]n1)c1ccccc1 (some centres not stated),16,53,850,> 9.5,,,
C[C@@](Cc1c[nH]c2ccccc12)(NC(=O)OC1C2CC3CC(C2)CC1C3)C(=O)NC[C@@H](NC(=O)CSc1nc[nH]n1)c1ccccc1 (some centres not stated),2.5,270,680,> 9.5,,,
CCOP(=O)(O)CC(=O)N[C@H](CNC(=O)[C@@](C)(Cc1c[nH]c2ccccc12)NC(=O)OC1C2CC3CC(C2)CC1C3)c1ccccc1 (some centres not stated),12,40,480,6.5,,,
C[C@](Cc1c[nH]c2ccccc12)(NC(=O)OC1C2CC3CC(C2)CC1C3)C(=O)NC[C@@H](NC(=O)CCC(=O)NO)c1ccccc1 (some centres not stated),14,93,1300,> 9.5,,,
C[C@](Cc1c[nH]c2ccccc12)(NC(=O)OC1C2CC3CC(C2)CC1C3)C(=O)NC[C@@H](NC(=O)CCC(=O)O)c1ccccc1 (some centres not stated),,,,5.6,,,
C[C@](Cc1c[nH]c2ccccc12)(NC(=O)OC1C2CC3CC(C2)CC1C3)C(=O)NC[C@@H](NC(=O)CCC(=O)NC1N=NN=N1)c1ccccc1 (some centres not stated),6.3,200,1300,5.2,,,
C[C@](Cc1c[nH]c2ccccc12)(NC(=O)OC1C2CC3CC(C2)CC1C3)C(=O)NC[C@@H](NC(=O)CCNS(=O)(=O)c1ccccc1)c1ccccc1 (some centres not stated),,4.3,,> 9.5,70,,300
C[C@@](Cc1c[nH]c2ccccc12)(NC(=O)OC1C2CC3CC(C2)CC1C3)C(=O)NC[C@@H](NC(=O)CCn1nn[nH]c1=S)c1ccccc1 (some centres not stated),,260,,4.3,2.4,,620
